Data from paper PMC9299459 (Clinical Pharmacology in Drug Development, 2021).
“Also recorded” adds a separate entry of the source. Where two headings read alike, the source gives them in different places.

Legend:
[1] = format: in vivo, human; settings: for AUC(0-inf): AUCinf; for AUC(0-t): AUClast
[2] = repeated administration; cited from earlier work
[3] = aqueous solution, cited from earlier work
Safety and tolerability = format: in vivo, human; settings: healthy participants
Outline: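 Open-label, randomized, 2-period, 2-sequence crossover in healthy men and women of non-childbearing potential, aged 18–55 years. Arms were a single oral 250 mg dose of test compound after overnight fast, or the same dose on day 5 of proton pump inhibitor 40 mg daily for 5 days. Dosing was supervised, in the morning with 240 mL water. All participants dosed at least once were included. AEs, ECGs, vital signs and safety labs were reviewed throughout.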

[4] = healthy participants, plasma, single oral crizotinib 250 mg on day 5 of esomeprazole 40 mg/day (n = 15)
[5] = healthy participants, single oral crizotinib 250 mg on day 5 of esomeprazole 40 mg/day (n = 15)
[6] = human, plasma, oral, 250 mg, Adjusted Geometric Mean, Reference, Reference: single 250-mg crizotinib dose after overnight fasting
[7] = human, plasma, oral, Adjusted Geometric Mean, Test, Test: esomeprazole 40 mg per day for 5 days and single 250-mg crizotinib dose after overnight fasting on day 5
[8] = human, plasma, po, 250 mg, Arithmetic Mean ± SD, healthy participants, plasma, single oral crizotinib 250 mg on day 5 of esomeprazole 40 mg/day (n = 15)
[9] = human, plasma, po, 250 mg, Geometric Mean (%CV), healthy participants, plasma, single oral crizotinib 250 mg on day 5 of esomeprazole 40 mg/day (n = 15)
[10] = N = 15 per treatment, MedDRA preferred term
[11] = Reference: single 250-mg crizotinib dose after overnight fasting
[12] = Test: esomeprazole 40 mg per day for 5 days and single 250-mg crizotinib dose after overnight fasting on day 5
[13] = molar ratio PF-06260182/crizotinib, single oral crizotinib 250 mg alone (n = 15)

## C[C@@H](Oc1cc(-c2cnn(C3CCNCC3)c2)cnc1N)c1c(Cl)ccc(F)c1Cl [Crizotinib]
[1]; esomeprazole 40 mg once daily x 5 days, single crizotinib 250 mg
  Effect of esomeprazole coadministration on peak exposure (Cmax): did not affect; also recorded: no effect
[1]; [4]
  tmax, median (range): 5.00 (3.00‐6.00) h
[1]; [5]
  CL/F (apparent clearance after oral dose), Arithmetic Mean ± SD: 124.8 ± 40.9 L/h
  CL/F (apparent clearance after oral dose), Geometric Mean (%CV): 117.8 (33) L/h
[1]; [6]
  AUC(0-inf): 2370 ng·h/mL
  AUC(0-t): 2240 ng·h/mL
  Cmax: 115 ng/mL
[1]; [7]
  AUC(0-inf): 2120 ng·h/mL
  AUC(0-t): 2010 ng·h/mL
  Cmax: 117 ng/mL
[1]; human, plasma, po, 250 mg
  Tmax: 5 h
  half-life: 35.8 ± 4.4 h
[1]; [8]
  AUC(0-inf): 2260 ± 891 ng·h/mL
  AUC(0-t): 2170 ± 876 ng·h/mL
  Cmax: 119 ± 32.9 ng/mL
[1]; [9]
  AUC(0-inf): 2120 ng·h/mL
  AUC(0-t): 2020 ng·h/mL
  Cmax: 115 ng/mL
[1]; human, plasma, po, 250 mg, t1/2 (terminal elimination half-life), Arithmetic Mean ± SD, healthy participants, plasma, single oral crizotinib 250 mg after overnight fast, alone (n = 15)
  half-life: 33.2 ± 7 h
[1]; with or without esomeprazole, single crizotinib 250 mg
  Median time to Cmax: 5 h
[2]
  time to steady state: 15 days
[3]; pH 1.6
  solubility: > 10000 µg/mL
[3]; pH 8.2
  solubility: < 100 µg/mL
Safety and tolerability
  gastrointestinal disorders (system organ class), all causality: 11 participants
  nervous system disorders (system organ class), all causality: 4 participants
  treatment-related gastrointestinal disorders (system organ class): 11 participants
Safety and tolerability; N = 15 per treatment
  Discontinuations due to AEs, all causality: 0
  Dose reductions or temporary discontinuation due to AEs: 0
  Participants with AEs, all causality: 12 (12)
  Participants with AEs, treatment-related: 12 (12)
  Participants with serious AEs: 0
  Participants with severe AEs: 0
Safety and tolerability; [10]
  Abdominal pain upper, all causality: 0
  Abdominal pain, all causality: 3 (3)
  Abdominal pain, treatment-related: 3 (3)
  Abnormal gastrointestinal sounds, all causality: 1 (1)
  Abnormal gastrointestinal sounds, treatment-related: 1 (1)
  Diarrhea, all causality: 11 (11)
  Diarrhea, treatment-related: 11 (11)
  Dizziness, all causality: 2 (2)
  Dizziness, treatment-related: 2 (2)
  Fatigue, all causality: 2 (2)
  Fatigue, treatment-related: 2 (2)
  Headache, all causality: 2 (2)
  Headache, treatment-related: 2 (2)
  Nausea, all causality: 2 (2)
  Nausea, treatment-related: 2 (2)
Safety and tolerability; treatment-emergent
  Number of AEs, all causality: 28
  Number of AEs, treatment-related: 24
Safety and tolerability; treatment-emergent, listed as crizotinib
  Number of AEs, treatment-related: Twenty‐four
Safety and tolerability; single 250-mg dose
  Overall safety and tolerability: generally safe and well tolerated

## CC(Oc1cc(-c2cnn(C3CCNC(=O)C3)c2)cnc1N)c1c(Cl)ccc(F)c1Cl (stereo not shown) [PF‐06260182]
[1]; [11]
  AUCinf, Adjusted Geometric Mean, Reference: 446.0 ng·h/mL
  AUClast, Adjusted Geometric Mean, Reference: 436.9 ng·h/mL
  Cmax, Adjusted Geometric Mean, Reference: 34.8 ng/mL
[1]; [12]
  AUCinf, Adjusted Geometric Mean, Test: 367.8 ng·h/mL
  AUClast, Adjusted Geometric Mean, Test: 359.8 ng·h/mL
  Cmax, Adjusted Geometric Mean, Test: 26.9 ng/mL
[1]; both treatments (crizotinib alone and with esomeprazole)
  apparent t1/2, mean value: ≈ 20 hours
[1]; [4]
  AUCinf, Arithmetic Mean ± SD: 383 ± 127 ng·h/mL
  AUCinf, Geometric Mean (%CV): 364 (33) ng • h/mL
  AUClast, Arithmetic Mean ± SD: 376 ± 126 ng·h/mL
  AUClast, Geometric Mean (%CV): 357 (34) ng • h/mL
  Cmax, Arithmetic Mean ± SD: 27.7 ± 6.8 ng/mL
  Cmax, Geometric Mean (%CV): 26.8 (25) ng/mL
  t1/2 (terminal elimination half-life), Arithmetic Mean ± SD: 19.5 ± 5.9 h
  tmax, median (range): 6.00 (5.00‐8.05) h
[1]; molar ratio PF-06260182/crizotinib, single oral crizotinib 250 mg alone (n = 14)
  MRAUCinf (metabolite to parent ratio of AUCinf), Geometric Mean (%CV): 0.18 (16)
[1]; [13]
  MRAUClast (metabolite to parent ratio of AUClast), Geometric Mean (%CV): 0.19 (18)
  MRCmax (metabolite to parent ratio of Cmax), Geometric Mean (%CV): 0.29 (26)

## COc1ccc2nc([S@@+]([O-])Cc3ncc(C)c(OC)c3C)[nH]c2c1 [esomeprazole, Esomeprazole]
Safety and tolerability
  gastrointestinal disorders (system organ class), all causality: 3 participants
  nervous system disorders (system organ class), all causality: 2 participants
  treatment-related gastrointestinal disorders (system organ class): 3 participants
Safety and tolerability; treatment-emergent
  Number of AEs, treatment-related: 7
